Source: ChEMBL document CHEMBL1126019, “Synthesis, stability, and biological evaluation of water-soluble prodrugs of a new echinocandin lipopeptide. Discovery of a potential clinical agent for the treatment of systemic candidiasis and Pneumocystis carinii pneumonia (PCP)” (J Med Chem, 1992)
pIC50: −log10 of the molar value.

Experiments:
[1] = species: Mus musculus; experiment: Minimum effect dose required to reduce the number of colony forming units in per gram kidney of mice after being challenged, by tail vein injection, with 5 X l0e4 cells of Candida albicans (MY 1055); format: functional
Method in brief: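 DBA/2 mice (5 per dose level) were infected intravenously and dosed ip with vehicle sham or 1.5, 3.0 or 6.0 mg/kg twice daily for 4 days. On day 7 post-infection, kidneys were cultured on SDA (35 °C, 24 h) and CFU/g counted. MED99 is the dose giving ≥99% CFU/g reduction versus vehicle sham.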

[2] = species: Rattus norvegicus; experiment: Minimum effect dose required to reduce the number of alveolor cyst load in rat Pneumocystis carinii pneumonia assay; format: functional
Method in brief: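 Immunosuppressed Sprague-Dawley rats with confirmed infection (5 per dose level) were dosed subcutaneously, 0.15 and 0.60 mg/kg twice daily for 4 days. On day 5, lungs were homogenized and cysts counted microscopically in a known amount of homogenate. MED90 is the dose giving ≥90% cyst reduction versus vehicle sham controls.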

[3] = tested on: Fungi; experiment: Minimum fungicidal concentration against Candida albicans MY 1028; format: functional, organism-based
Method in brief: (§1)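 Clinical isolates in yeast nitrogen base with 1% dextrose, inoculated with about 5×10^3 CFU per well. Drug was tested by 2-fold serial dilution from 128 to 0.06 µg/mL, with growth for 24 h at 35 °C. 1.5-µL aliquots were then spotted onto Sabouraud dextrose agar and incubated at 35 °C for 24 h. MFC was the lowest concentration giving fewer than five colonies per spot. Duplicate determinations.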

[4] = tested on: Fungi; experiment: Minimum fungicidal concentration against Candida tropicalis MY 1012; format: functional, organism-based; method in brief: as §1
[5] = tested on: Fungi; experiment: Minimum fungicidal concentration against Candida pseudotropicalis MY 1100; format: functional, organism-based
Method in brief: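 Clinical isolates were inoculated at about 5×10^3 CFU into yeast nitrogen base with 1% dextrose, with drug in 2-fold dilutions from 128 to 0.06 µg/mL, and grown 24 h at 35 °C. Then 1.5 µL aliquots were spotted on Sabouraud dextrose agar and held 24 h at 35 °C. MFC is the lowest concentration giving fewer than five colonies per spot, from duplicate determinations.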

[6] = species: Homo sapiens; experiment: Hemolytic potential was determined as the minimum lytic concentration against human red blood cells; format: functional, cell-based
Method in brief: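 Compounds were serially diluted in water containing 10% DMSO and added to whole human blood, then incubated 2 h at 37 °C. Red cell lysis was scored visually, and the lowest lytic concentration was recorded.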

[7] = Inhibitory activity against glucan synthesis; format: functional
[8] = tested on: Fungi; experiment: Minimum fungicidal concentration against Candida albicans MY 1055; format: functional, organism-based; method in brief: as §1
[9] = tested on: Fungi; experiment: Minimum fungicidal concentration against Candida parapsilosis MY 1010; format: functional, organism-based; method in brief: as §1

pIC50 [7] | Compound | MED99 [1] [mg/kg] | MED90 [2] [mg/kg] | Concentration [3] [µg/mL] | Concentration [4] [µg/mL] | Concentration [5] [µg/mL] | Concentration [6] [µg/mL] | Concentration [8] [µg/mL] | Concentration [9] [µg/mL]
– | CCC(C)CC(C)CCCCCCCCC(=O)N[C@H]1C[C@@H](O)[C@@H](O)NC(=O)[C@@H]2[C@@H](O)CCN2C(=O)[C@H]([C@@H](O)CC(N)=O)NC(=O)[C@H]([C@H](O)[C@@H](O)c2ccc(OC(=O)OCCN(C)C)cc2)NC(=O)[C@@H]2C[C@@H](O)CN2C(=O)[C@H]([C@@H](C)O)NC1=O.O=C(O)C(F)(F)F (some centres not stated) | 6 | 0.6 | – | – | – | – | – | –
7.30 | CCC(C)CC(C)CCCCCCCCC(=O)N[C@H]1C[C@@H](O)[C@@H](O)NC(=O)[C@@H]2[C@@H](O)CCN2C(=O)[C@H]([C@@H](O)CC(N)=O)NC(=O)[C@H]([C@H](O)[C@@H](O)c2ccc(OC(=O)CN)cc2)NC(=O)[C@@H]2C[C@@H](O)CN2C(=O)[C@H]([C@H](C)O)NC1=O (some centres not stated) | – | – | 1 | < 0.06 | 2 | 100 | 0.5 | –
– | CCC(C)CC(C)CCCCCCCCC(=O)N[C@H]1C[C@@H](O)[C@@H](O)NC(=O)[C@@H]2[C@@H](O)CCN2C(=O)[C@H]([C@@H](O)CC(N)=O)NC(=O)[C@H]([C@H](O)[C@@H](O)c2ccc(OC(=O)NCC(=O)O)cc2)NC(=O)[C@@H]2C[C@@H](O)CN2C(=O)[C@H]([C@@H](C)O)NC1=O (some centres not stated) | > 6 | > 0.3 | – | – | – | – | – | –
– | CCC(C)CC(C)CCCCCCCCC(=O)N[C@H]1C[C@@H](O)[C@@H](O)NC(=O)[C@@H]2[C@@H](O)CCN2C(=O)[C@H]([C@@H](O)CC(N)=O)NC(=O)[C@H]([C@H](O)[C@@H](O)c2ccc(O)cc2)NC(=O)[C@@H]2C[C@@H](O)CN2C(=O)[C@H]([C@@H](C)O)NC1=O (some centres not stated) | 3 | 0.15 | – | – | – | – | – | –
6.00 | CCC(C)CC(C)CCCCCCCCC(=O)N[C@H]1C[C@@H](O)[C@@H](O)NC(=O)[C@@H]2[C@@H](O)CCN2C(=O)[C@H]([C@@H](O)CC(N)=O)NC(=O)[C@H]([C@H](O)[C@@H](O)c2ccc(OC(=O)CCCC(=O)O)cc2)NC(=O)[C@@H]2C[C@@H](O)CN2C(=O)[C@H]([C@H](C)O)NC1=O (some centres not stated) | – | – | 0.5 | 0.5 | 2 | > 400 | 0.5 | –
– | CCC(C)CC(C)CCCCCCCCC(=O)N[C@H]1C[C@@H](O)[C@@H](O)NC(=O)[C@@H]2[C@@H](O)CCN2C(=O)[C@H]([C@@H](O)CC(N)=O)NC(=O)[C@H]([C@H](O)[C@@H](O)c2ccc(OC(=O)N(C)CC(=O)O)cc2)NC(=O)[C@@H]2C[C@@H](O)CN2C(=O)[C@H]([C@@H](C)O)NC1=O (some centres not stated) | > 6 | > 0.6 | – | – | – | – | – | –
7.15 | CCC(C)CC(C)CCCCCCCCC(=O)N[C@H]1C[C@@H](O)[C@@H](O)NC(=O)[C@@H]2[C@@H](O)CCN2C(=O)[C@H]([C@@H](O)CC(N)=O)NC(=O)[C@H]([C@H](O)[C@@H](O)c2ccc(O)cc2)NC(=O)[C@@H]2C[C@@H](O)CN2C(=O)[C@H]([C@H](C)O)NC1=O (some centres not stated) | – | – | 0.125 | 0.06 | 2 | > 400 | 0.25 | 4
– | CCC(C)CC(C)CCCCCCCCC(=O)N[C@H]1C[C@@H](O)[C@@H](O)NC(=O)[C@@H]2[C@@H](O)CCN2C(=O)[C@H]([C@@H](O)CC(N)=O)NC(=O)[C@H]([C@H](O)[C@@H](O)c2ccc(OC(=O)NCCN(C)C)cc2)NC(=O)[C@@H]2C[C@@H](O)CN2C(=O)[C@H]([C@@H](C)O)NC1=O.O=C(O)C(F)(F)F (some centres not stated) | 6 | 0.6 | – | – | – | – | – | –
– | CCC(C)CC(C)CCCCCCCCC(=O)N[C@H]1C[C@@H](O)[C@@H](O)NC(=O)[C@@H]2[C@@H](O)CCN2C(=O)[C@H]([C@@H](O)CC(N)=O)NC(=O)[C@H]([C@H](O)[C@@H](O)c2ccc(OC(=O)NCCC(=O)O)cc2)NC(=O)[C@@H]2C[C@@H](O)CN2C(=O)[C@H]([C@@H](C)O)NC1=O (some centres not stated) | > 6 | > 0.6 | – | – | – | – | – | –
6.70 | CCC(C)CC(C)CCCCCCCCC(=O)N[C@H]1C[C@@H](O)[C@@H](O)NC(=O)[C@@H]2[C@@H](O)CCN2C(=O)[C@H]([C@@H](O)CC(N)=O)NC(=O)[C@H]([C@H](O)[C@@H](O)c2ccc(OC(=O)CCN)cc2)NC(=O)[C@@H]2C[C@@H](O)CN2C(=O)[C@H]([C@H](C)O)NC1=O (some centres not stated) | – | – | 1 | 0.5 | – | 100 | 1 | 16
